Experimental data: ChEMBL document CHEMBL3779881, “Property Focused Structure-Based Optimization of Small Molecule Inhibitors of the Protein-Protein Interaction between Menin and Mixed Lineage Leukemia (MLL)” (J Med Chem, 2016)
The source made the active and inactive calls. The calls are words filed in the database; no cut-off is given here.

Key:
[1] = molecular target: T1, Menin/Histone-lysine N-methyltransferase 2A (Mus musculus) (UniProt O88559+P55200); assay: Inhibition of menin-MLL interaction in MLL-AF9 transformed mouse bone marrow cells assessed as induction of cell differentiation measured as decreased nuclei to cytoplasm ratio at 0.5 uM after 7 days by Cytospin/Wright-Giemsa staining assay
Outline: (§1)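 MLL-AF9 transduced mouse bone marrow cells seeded at 3×10^5/mL, treated with compound or 0.25% DMSO at 37 °C, 5% CO2 for 7 days; cytospins stained with Wright–Giemsa and scored for morphology.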

MOLM-13 = assay: Growth inhibition of human MOLM13 after 7 days by MTT assay; format: functional; conditions: MOLM-13, 168 h
Outline: (§2)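 Cells in RPMI-1640/10% FBS/pen-strep/NEAA, seeded at 1×10^5/mL (MOLM-13, MV4;11) or 2×10^5/mL (HL-60), treated with compound or 0.25% DMSO for 7 days at 37 °C. Medium changed on day 4 with cell density reset and compound resupplied. MTT absorbance read at 570 nm; 2–3 experiments in quadruplicate, mean ± SD.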

Plasma = assay: Drug metabolism in C57BL/6 mouse plasma assessed as glucuronidation at 15 mg/kg, iv after 24 hrs by LC-MS/MS analysis; format: ADME, organism-based; conditions: in vivo
Outline: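 Female C57BL/6 mice given 15 mg/kg iv in 25% DMSO/25% PEG-400/50% PBS; serial plasma samples analysed by the same LC-MS/MS procedure as the PK work to detect glucuronide conjugates.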

[2] = Growth inhibition of Hoxa9/Meis1 transformed mouse bone marrow cells after 7 days by MTT assay; format: functional; conditions: Bone marrow cell, 168 h
[3] = molecular target: T1, Menin/Histone-lysine N-methyltransferase 2A (Mus musculus); assay: Inhibition of menin-MLL interaction in MLL-AF9 transformed mouse bone marrow cells assessed as induction of cell differentiation measured as highly vacuolated cytoplasm at 0.5 uM after 7 days by Cytospin/Wright-Giemsa staining assay; outline: as §1
MV4-11 [4] = assay: Antitumor activity against human MV4-11 cells xenografted in CB17 SCID mouse assessed as tumor growth inhibition at 45 mg/kg, ip qd administered for 2 weeks; format: functional; conditions: MV4-11, ip, 336 h, read-out: TGI
Outline: (§3)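 MV4;11 cells in serum-free medium mixed 1:1 with Matrigel; 5×10^6 cells injected subcutaneously into the right flank of female mice aged 4–6 weeks. Dosing began at ~100 mm³ tumours; mice randomised, once-daily ip injections of vehicle or compound for 2 weeks.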

Mus musculus [5] = assay: AUC in C57BL/6 mouse at 15 mg/kg, iv after 24 hrs by LC-MS/MS analysis; format: ADME, organism-based; design: dose 15 mg/kg, time < 24 hr, route intravenous; conditions: in vivo
Outline: (§4)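 Female C57BL/6 mice dosed iv at 15 mg/kg or orally at 30 mg/kg in 25% DMSO/25% PEG-400/50% PBS (v/v). Serial 50 μL blood samples collected over 24 h (8 h in one experiment), spun to plasma; concentrations by validated LC-MS/MS in positive-ion MRM mode; parameters from noncompartmental analysis.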

Mus musculus [6] = assay: Half life in C57BL/6 mouse at 15 mg/kg, iv after 24 hrs by LC-MS/MS analysis; format: ADME, organism-based; conditions: in vivo; outline: as §4
Mus musculus [7] = assay: Oral bioavailability in C57BL/6 mouse at 30 mg/kg after 24 hrs by LC-MS/MS analysis; format: ADME, organism-based; conditions: in vivo; outline: as §4
[8] = molecular target: T1, Menin/Histone-lysine N-methyltransferase 2A (Mus musculus); assay: Inhibition of menin-MLL interaction in MLL-AF9 transformed mouse bone marrow cells assessed as induction of cell differentiation measured as upregulation of Itgam expression level at 0.12 to 0.5 uM after 6 days by qRT-PCR analysis
Outline: (§5)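 MLL-AF9 transformed murine bone marrow cells treated 6 days, then qRT-PCR. Hoxa9 and Meis1 normalised to β-actin; Itgam normalised to 18S rRNA; each referenced to DMSO-treated cells; mean ± SD, n = 2.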

Menin = molecular target: T2, Menin (Homo sapiens, UniProt O00255); assay: Binding affinity to menin (unknown origin)
T2 sequence (O00255 whole entry): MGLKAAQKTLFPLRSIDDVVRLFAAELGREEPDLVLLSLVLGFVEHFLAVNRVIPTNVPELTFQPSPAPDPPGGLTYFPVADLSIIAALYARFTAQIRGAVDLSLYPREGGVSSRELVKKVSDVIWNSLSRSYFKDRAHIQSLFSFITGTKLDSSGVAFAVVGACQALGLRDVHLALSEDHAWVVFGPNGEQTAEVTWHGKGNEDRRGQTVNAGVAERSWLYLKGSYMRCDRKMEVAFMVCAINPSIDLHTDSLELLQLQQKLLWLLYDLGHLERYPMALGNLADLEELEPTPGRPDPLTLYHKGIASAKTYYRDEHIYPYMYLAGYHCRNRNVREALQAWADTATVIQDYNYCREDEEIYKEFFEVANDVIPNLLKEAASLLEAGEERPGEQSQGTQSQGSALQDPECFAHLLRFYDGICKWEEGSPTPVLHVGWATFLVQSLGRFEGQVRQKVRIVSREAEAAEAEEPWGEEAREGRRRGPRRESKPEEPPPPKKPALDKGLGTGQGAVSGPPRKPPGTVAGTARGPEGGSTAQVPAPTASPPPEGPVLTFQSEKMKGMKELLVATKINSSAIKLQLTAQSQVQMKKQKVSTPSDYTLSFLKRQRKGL

[9] = Growth inhibition of MLL-AF9 transformed mouse bone marrow cells after 7 days by MTT assay; format: functional; conditions: Bone marrow cell, 168 h
Mus musculus [10] = assay: Toxicity in CB17 SCID mouse xenografted with human MV4-11 cells assessed as reduction in body weight at 45 mg/kg, ip qd administered for 2 weeks; format: organism-based; design: scale not given: the % may be the effect or the level left; conditions: in vivo, 336 h; outline: as §3
[11] = molecular target: Menin/Histone-lysine N-methyltransferase MLL (Homo sapiens, UniProt O00255); assay: Inhibition of menin-MLL interaction (unknown origin) after 1 hr by fluorescence polarization assay; format: protein assay
Bone marrow cell = assay: Selectivity index, ratio of GI50 for Hoxa9/Meis1 transformed mouse bone marrow cells to GI50 for MLL-AF9 transformed mouse bone marrow cells; format: functional
[12] = Clearance in C57BL/6 mouse at 15 mg/kg, iv after 24 hrs by LC-MS/MS analysis; format: ADME, organism-based; conditions: in vivo; outline: as §4
Mus musculus [13] = assay: Cmax in C57BL/6 mouse plasma at 30 mg/kg, po after 24 hrs by LC-MS/MS analysis; format: ADME, organism-based; design: dose 30 mg/kg, route oral; conditions: in vivo; outline: as §4
Mus musculus [14] = assay: Volume of distribution at steady state in C57BL/6 mouse at 15 mg/kg, iv after 24 hrs by LC-MS/MS analysis; format: ADME, organism-based; conditions: in vivo; outline: as §4
MV4-11 [15] = assay: Growth inhibition of human MV4-11 after 7 days by MTT assay; format: functional; conditions: MV4-11, 168 h; outline: as §2
[16] = molecular target: T1, Menin/Histone-lysine N-methyltransferase 2A (Mus musculus); assay: Inhibition of menin-MLL interaction in MLL-AF9 transformed mouse bone marrow cells assessed as induction of cell differentiation measured as multilobed nuclei at 0.5 uM after 7 days by Cytospin/Wright-Giemsa staining assay; outline: as §1
Mus musculus [17] = assay: AUC in C57BL/6 mouse at 30 mg/kg, po after 24 hrs by LC-MS/MS analysis; format: ADME, organism-based; design: time < 24 hr, dose 30 mg/kg, route oral; conditions: in vivo; outline: as §4
HL-60 = assay: Growth inhibition of human HL60 after 7 days by MTT assay; format: functional; conditions: HL-60, 168 h; outline: as §2
[18] = molecular target: T1, Menin/Histone-lysine N-methyltransferase 2A (Mus musculus); assay: Inhibition of menin-MLL interaction in MLL-AF9 transformed mouse bone marrow cells assessed as downregulation of Hoxa9 expression level at 100 nM after 6 days by qRT-PCR analysis; outline: as §5
Mus musculus [19] = assay: Tmax in C57BL/6 mouse plasma at 30 mg/kg, po after 24 hrs by LC-MS/MS analysis; format: ADME, organism-based; conditions: in vivo; outline: as §4
[20] = molecular target: T1, Menin/Histone-lysine N-methyltransferase 2A (Mus musculus); assay: Inhibition of menin-MLL interaction in MLL-AF9 transformed mouse bone marrow cells assessed as downregulation of Meis1 expression level at 0.12 to 0.5 uM after 6 days by qRT-PCR analysis; outline: as §5

T1 sequence (O88559 whole entry, looked up): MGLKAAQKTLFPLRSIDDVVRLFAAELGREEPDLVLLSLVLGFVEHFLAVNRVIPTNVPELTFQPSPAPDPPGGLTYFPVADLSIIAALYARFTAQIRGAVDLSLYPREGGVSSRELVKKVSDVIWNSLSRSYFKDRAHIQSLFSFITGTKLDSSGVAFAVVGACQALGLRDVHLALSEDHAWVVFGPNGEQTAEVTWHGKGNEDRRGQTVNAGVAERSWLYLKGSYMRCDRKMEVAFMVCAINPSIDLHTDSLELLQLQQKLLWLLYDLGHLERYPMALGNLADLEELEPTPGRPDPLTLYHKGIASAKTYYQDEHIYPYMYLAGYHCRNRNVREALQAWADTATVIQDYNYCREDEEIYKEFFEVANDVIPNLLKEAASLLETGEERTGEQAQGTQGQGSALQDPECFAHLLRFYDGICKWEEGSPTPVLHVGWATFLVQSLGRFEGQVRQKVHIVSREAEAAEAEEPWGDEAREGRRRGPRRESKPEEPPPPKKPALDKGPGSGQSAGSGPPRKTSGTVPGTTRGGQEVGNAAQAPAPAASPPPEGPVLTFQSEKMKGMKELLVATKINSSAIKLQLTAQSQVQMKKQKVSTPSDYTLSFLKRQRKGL
T1 sequence (P55200 whole entry, looked up): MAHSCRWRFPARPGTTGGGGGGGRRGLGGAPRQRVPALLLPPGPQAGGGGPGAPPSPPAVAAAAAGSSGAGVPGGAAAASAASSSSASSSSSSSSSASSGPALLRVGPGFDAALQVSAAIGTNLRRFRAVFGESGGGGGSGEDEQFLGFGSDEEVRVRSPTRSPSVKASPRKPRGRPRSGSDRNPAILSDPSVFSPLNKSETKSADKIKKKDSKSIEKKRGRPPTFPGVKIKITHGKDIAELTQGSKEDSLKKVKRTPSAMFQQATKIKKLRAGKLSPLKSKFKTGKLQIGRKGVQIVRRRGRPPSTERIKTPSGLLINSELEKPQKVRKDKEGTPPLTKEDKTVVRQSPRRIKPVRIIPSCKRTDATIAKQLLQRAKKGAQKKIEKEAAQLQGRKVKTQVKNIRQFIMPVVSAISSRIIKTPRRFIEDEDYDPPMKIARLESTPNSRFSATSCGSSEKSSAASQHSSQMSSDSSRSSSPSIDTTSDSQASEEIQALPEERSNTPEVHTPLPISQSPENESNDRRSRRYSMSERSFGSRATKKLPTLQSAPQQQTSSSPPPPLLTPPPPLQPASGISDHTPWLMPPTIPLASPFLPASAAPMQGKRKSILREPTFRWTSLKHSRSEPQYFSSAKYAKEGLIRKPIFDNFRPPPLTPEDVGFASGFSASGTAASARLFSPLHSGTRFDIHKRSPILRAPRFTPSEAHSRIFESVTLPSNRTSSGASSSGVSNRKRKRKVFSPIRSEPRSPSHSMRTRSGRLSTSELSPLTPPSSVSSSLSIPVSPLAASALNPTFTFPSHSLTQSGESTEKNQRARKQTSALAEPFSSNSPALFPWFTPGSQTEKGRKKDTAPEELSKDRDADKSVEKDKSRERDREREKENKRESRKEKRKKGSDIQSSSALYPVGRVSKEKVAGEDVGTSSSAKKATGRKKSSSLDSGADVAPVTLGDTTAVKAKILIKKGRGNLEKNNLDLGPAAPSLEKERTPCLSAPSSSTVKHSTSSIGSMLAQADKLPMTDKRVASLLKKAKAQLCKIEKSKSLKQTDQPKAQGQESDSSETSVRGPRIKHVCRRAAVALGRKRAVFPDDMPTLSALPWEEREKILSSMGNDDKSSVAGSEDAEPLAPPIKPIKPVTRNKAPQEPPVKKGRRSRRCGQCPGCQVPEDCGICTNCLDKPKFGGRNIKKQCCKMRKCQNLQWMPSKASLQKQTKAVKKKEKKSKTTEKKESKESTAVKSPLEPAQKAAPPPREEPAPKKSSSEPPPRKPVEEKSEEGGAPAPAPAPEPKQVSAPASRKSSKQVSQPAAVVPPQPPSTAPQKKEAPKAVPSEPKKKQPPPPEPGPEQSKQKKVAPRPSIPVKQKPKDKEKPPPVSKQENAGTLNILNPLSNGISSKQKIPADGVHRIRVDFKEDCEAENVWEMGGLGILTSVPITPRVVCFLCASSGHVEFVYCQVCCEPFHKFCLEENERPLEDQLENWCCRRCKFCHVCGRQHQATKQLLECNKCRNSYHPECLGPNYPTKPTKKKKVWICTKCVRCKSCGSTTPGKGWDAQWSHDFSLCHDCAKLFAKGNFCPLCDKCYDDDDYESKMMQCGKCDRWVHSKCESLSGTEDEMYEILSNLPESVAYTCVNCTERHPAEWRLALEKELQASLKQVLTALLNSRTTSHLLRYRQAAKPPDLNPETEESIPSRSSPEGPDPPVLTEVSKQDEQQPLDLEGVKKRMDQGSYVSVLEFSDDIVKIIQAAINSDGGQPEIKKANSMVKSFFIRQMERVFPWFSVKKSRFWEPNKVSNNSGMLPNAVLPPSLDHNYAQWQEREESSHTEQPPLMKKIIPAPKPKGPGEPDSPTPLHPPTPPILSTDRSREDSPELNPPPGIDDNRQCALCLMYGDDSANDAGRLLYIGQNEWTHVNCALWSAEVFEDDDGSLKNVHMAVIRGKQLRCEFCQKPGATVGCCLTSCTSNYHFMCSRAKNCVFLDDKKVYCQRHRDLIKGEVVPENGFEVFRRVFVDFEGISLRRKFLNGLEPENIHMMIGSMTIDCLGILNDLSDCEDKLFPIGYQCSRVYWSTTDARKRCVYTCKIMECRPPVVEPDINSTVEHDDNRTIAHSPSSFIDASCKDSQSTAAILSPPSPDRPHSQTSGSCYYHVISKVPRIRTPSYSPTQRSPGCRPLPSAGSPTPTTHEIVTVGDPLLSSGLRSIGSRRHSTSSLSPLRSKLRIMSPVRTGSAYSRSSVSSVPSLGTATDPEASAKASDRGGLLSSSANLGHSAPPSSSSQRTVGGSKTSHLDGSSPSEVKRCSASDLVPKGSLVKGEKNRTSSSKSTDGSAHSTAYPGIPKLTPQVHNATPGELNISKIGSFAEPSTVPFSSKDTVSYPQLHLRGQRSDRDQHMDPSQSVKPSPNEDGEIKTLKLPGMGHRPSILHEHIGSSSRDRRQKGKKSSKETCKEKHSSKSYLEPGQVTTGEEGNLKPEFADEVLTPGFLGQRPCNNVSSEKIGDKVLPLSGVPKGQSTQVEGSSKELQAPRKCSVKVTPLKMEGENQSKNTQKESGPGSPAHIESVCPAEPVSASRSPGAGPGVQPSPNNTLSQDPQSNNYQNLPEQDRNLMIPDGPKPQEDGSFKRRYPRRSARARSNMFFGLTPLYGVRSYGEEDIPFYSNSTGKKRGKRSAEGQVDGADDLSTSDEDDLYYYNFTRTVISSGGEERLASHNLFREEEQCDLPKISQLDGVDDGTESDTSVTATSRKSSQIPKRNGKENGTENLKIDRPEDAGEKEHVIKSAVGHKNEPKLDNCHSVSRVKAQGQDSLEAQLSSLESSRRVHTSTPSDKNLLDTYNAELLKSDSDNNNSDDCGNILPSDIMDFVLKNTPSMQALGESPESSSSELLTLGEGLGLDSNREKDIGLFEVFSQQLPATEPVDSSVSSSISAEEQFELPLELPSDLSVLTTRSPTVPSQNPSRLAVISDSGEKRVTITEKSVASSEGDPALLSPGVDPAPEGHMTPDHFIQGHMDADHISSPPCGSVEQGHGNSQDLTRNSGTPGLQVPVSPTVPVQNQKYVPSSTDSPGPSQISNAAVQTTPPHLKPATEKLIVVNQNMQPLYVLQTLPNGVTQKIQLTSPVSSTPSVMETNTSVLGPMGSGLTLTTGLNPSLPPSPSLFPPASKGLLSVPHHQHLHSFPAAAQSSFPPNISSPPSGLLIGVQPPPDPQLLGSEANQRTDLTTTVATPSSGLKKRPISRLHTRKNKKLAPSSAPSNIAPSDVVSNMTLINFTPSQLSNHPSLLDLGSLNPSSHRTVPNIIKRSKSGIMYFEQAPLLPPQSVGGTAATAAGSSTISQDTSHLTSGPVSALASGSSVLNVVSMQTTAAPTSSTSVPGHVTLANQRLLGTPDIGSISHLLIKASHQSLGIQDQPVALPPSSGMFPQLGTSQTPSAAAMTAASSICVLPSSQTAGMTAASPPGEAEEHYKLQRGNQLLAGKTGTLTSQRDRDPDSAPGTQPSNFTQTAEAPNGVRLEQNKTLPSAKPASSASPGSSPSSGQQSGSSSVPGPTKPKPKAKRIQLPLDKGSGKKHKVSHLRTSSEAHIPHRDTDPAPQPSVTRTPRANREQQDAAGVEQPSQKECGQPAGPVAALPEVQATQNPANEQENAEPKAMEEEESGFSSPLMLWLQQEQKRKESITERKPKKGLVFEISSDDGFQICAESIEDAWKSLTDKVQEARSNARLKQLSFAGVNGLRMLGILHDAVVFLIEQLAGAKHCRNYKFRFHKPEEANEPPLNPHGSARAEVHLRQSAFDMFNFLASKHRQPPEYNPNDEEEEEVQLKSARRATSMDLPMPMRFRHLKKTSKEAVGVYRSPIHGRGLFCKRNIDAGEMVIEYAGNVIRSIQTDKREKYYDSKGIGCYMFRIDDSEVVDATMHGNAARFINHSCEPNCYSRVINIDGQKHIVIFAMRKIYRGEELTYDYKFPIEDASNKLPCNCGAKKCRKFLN

inhibition [1]: Active
GI50 (MOLM-13): 268 nM
Drug metabolism (Plasma): metabolite_detected
inhibition [3]: Active
AUC (Mus musculus [5]): 17897 ng·h/mL
t1/2 (Mus musculus [6]): 1.6 h
F (Mus musculus [7]): 51%
inhibition [8]: Active
Kd (Menin): 6.5 nM
IC50 [11]: 21 nM
clearance [12]: 14 mL/min/kg
Cmax (Mus musculus [13]): 4572 ng/mL
Vdss (Mus musculus [14]): 2347 mL/kg
GI50 (MV4-11 [15]): 175 nM
inhibition [16]: Active
AUC (Mus musculus [17]): 18090 ng·h/mL
GI50 (HL-60): > 6 µM
inhibition [18]: 50%
Tmax (Mus musculus [19]): 2 h
inhibition [20]: Active
Compound: N#Cc1cc2cc(CN3CCC(Nc4ncnc5sc(CC(F)(F)F)cc45)CC3)c(O)cc2n1Cc1cn[nH]c1
GI50 [2]: 9 µM
inhibition in vivo at 45 mg/kg (MV4-11 [4]): 80%
GI50 [9]: 83 nM
Activity (Mus musculus [10]): < 10%
RatioGI50 (Bone marrow cell): 108
